# Measurements as given in ChEMBL document CHEMBL1130127, “Synthesis, photophysical properties, in vivo photosensitizing efficacy, and human serum albumin binding properties of some novel bacteriochlorins” (J Med Chem, 1997).
# Calls of active or inactive are those of the source. The calls are words filed in the database; no cut-off is given here.
# Assays:
# [1] = test system: Mus musculus; assay: The compound was tested in vivo for photosensitizing efficacy in DBA/2 Mice transplanted with SMT/F tumors and the activity is expressed as % response (21-25 days) 3 hours post injection at 1 mg/kg concentration; No response; format: functional, organism-based; design: dose 1 mg/kg
# Summary of the method: (§1)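 Female DBA/2 HA-DD mice, 5-7 weeks old. A 1 mm SMT-F tumor piece from a donor was trocar-implanted subcutaneously in the axilla. At about 5 mm tumor diameter, sensitizer in 1% Tween 80/water was given iv; dose was based on extinction coefficient. At 3 or 24 h after injection, restrained mice had the tumor lit with 135 J/cm2 laser light at the in vivo long-wavelength maximum. Tumor response was followed to day 30; six mice/group.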
# [2] = test system: Mus musculus; assay: The compound was tested in vivo for photosensitizing efficacy in DBA/2 Mice transplanted with SMT/F tumors and the activity is expressed as % response (21-25 days) 3 hours post injection at 2.5 mg/kg concentration; format: functional; summary of the method: as §1
# [3] = test system: Mus musculus; assay: The compound was tested in vivo for photosensitizing efficacy in DBA/2 Mice transplanted with SMT/F tumors and the activity is expressed as % response (1-5 days) 3 hours post injection at 2 1 mg/kg concentration; No response; format: functional, organism-based; design: dose 1 mg/kg; conditions: at 1 mg/kg; summary of the method: as §1
# [4] = test system: Mus musculus; assay: The compound was tested in vivo for photosensitizing efficacy in DBA/2 Mice transplanted with SMT/F tumors and the activity is expressed as % response (1-5 days) 3 hours post injection at 2.5 mg/kg concentration; format: functional; summary of the method: as §1
# [5] = test system: Mus musculus; assay: The compound was tested in vivo for photosensitizing efficacy in DBA/2 Mice transplanted with SMT/F tumors and the activity is expressed as % response (1-5 days) 3 hours post injection at 5.0 mg/kg concentration; format: functional; summary of the method: as §1
# [6] = test system: Mus musculus; assay: The compound was tested in vivo for photosensitizing efficacy in DBA/2 Mice transplanted with SMT/F tumors and the activity is expressed as % response (11-15 days) 3 hours post injection at 1 mg/kg concentration; No response; format: functional, organism-based; design: dose 1 mg/kg; summary of the method: as §1
# [7] = test system: Mus musculus; assay: The compound was tested in vivo for photosensitizing efficacy in DBA/2 Mice transplanted with SMT/F tumors and the activity is expressed as % response (11-15 days) 3 hours post injection at 2.5 mg/kg concentration; format: functional; summary of the method: as §1
# [8] = test system: Mus musculus; assay: The compound was tested in vivo for photosensitizing efficacy in DBA/2 Mice transplanted with SMT/F tumors and the activity is expressed as % response (11-15 days) 3 hours post injection at 5.0 mg/kg concentration; format: functional; summary of the method: as §1
# [9] = test system: Mus musculus; assay: The compound was tested in vivo for photosensitizing efficacy in DBA/2 Mice transplanted with SMT/F tumors and the activity is expressed as % response (16-20 days) 3 hours post injection at 1 mg/kg concentration; No response; format: functional, organism-based; design: dose 1 mg/kg; summary of the method: as §1
# [10] = test system: Mus musculus; assay: The compound was tested in vivo for photosensitizing efficacy in DBA/2 Mice transplanted with SMT/F tumors and the activity is expressed as % response (16-20 days) 3 hours post injection at 2.5 mg/kg concentration; format: functional; summary of the method: as §1
# [11] = test system: Mus musculus; assay: The compound was tested in vivo for photosensitizing efficacy in DBA/2 Mice transplanted with SMT/F tumors and the activity is expressed as % response (16-20 days) 3 hours post injection at 5.0 mg/kg concentration; format: functional; summary of the method: as §1
# [12] = test system: Mus musculus; assay: The compound was tested in vivo for photosensitizing efficacy in DBA/2 Mice transplanted with SMT/F tumors and the activity is expressed as % response (21-25 days) 3 hours post injection at 5.0 mg/kg concentration; No response; format: functional, organism-based; design: dose 5 mg/kg; summary of the method: as §1
# [13] = test system: Mus musculus; assay: The compound was tested in vivo for photosensitizing efficacy in DBA/2 Mice transplanted with SMT/F tumors and the activity is expressed as % response (26-30 days) 3 hours post injection at 1 mg/kg concentration; No response; format: functional, organism-based; design: dose 1 mg/kg; summary of the method: as §1
# [14] = test system: Mus musculus; assay: The compound was tested in vivo for photosensitizing efficacy in DBA/2 Mice transplanted with SMT/F tumors and the activity is expressed as % response (26-30 days) 3 hours post injection at 2.5 mg/kg concentration; format: functional; summary of the method: as §1
# [15] = test system: Mus musculus; assay: The compound was tested in vivo for photosensitizing efficacy in DBA/2 Mice transplanted with SMT/F tumors and the activity is expressed as % response (26-30 days) 3 hours post injection at 5.0 mg/kg concentration; No response; format: functional, organism-based; design: dose 5 mg/kg; summary of the method: as §1
# [16] = test system: Mus musculus; assay: The compound was tested in vivo for photosensitizing efficacy in DBA/2 Mice transplanted with SMT/F tumors and the activity is expressed as % response (6-10 days) 3 hours post injection at 2.5 mg/kg concentration; format: functional; summary of the method: as §1
# [17] = test system: Mus musculus; assay: The compound was tested in vivo for photosensitizing efficacy in DBA/2 Mice transplanted with SMT/F tumors and the activity is expressed as % response (6-10 days) 3 hours post injection at 5.0 mg/kg concentration; format: functional; summary of the method: as §1
# [18] = molecular target: T1, Albumin (Homo sapiens, UniProt P02768); assay: Binding affinity against Human serum albumin(Site I).
# T1 sequence (P02768 whole entry): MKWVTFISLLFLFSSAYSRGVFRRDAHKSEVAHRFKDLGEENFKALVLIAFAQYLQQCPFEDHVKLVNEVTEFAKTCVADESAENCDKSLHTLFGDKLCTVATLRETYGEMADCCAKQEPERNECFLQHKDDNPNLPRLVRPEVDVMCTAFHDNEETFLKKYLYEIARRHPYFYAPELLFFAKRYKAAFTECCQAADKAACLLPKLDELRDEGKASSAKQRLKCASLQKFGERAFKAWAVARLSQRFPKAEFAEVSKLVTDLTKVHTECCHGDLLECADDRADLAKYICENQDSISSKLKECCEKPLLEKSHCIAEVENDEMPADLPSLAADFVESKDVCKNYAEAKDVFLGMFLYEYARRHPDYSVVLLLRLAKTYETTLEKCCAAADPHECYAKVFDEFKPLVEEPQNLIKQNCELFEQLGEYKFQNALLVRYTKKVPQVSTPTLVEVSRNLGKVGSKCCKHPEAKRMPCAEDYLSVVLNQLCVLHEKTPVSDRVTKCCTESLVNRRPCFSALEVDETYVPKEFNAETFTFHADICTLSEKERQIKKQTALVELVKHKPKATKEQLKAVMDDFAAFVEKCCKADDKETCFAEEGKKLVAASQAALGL
# Summary of the method: (§2)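 Fluorometric titration: HSA and sensitizer fixed at 1 × 10^-6 mol/L. Site probe varied 4 × 10^-7 to 2 × 10^-6 mol/L: DNSA for site I, read at 472 nm; DP for site II, read at 476 nm; excitation 340 nm. Incubated 4 °C, pH 7.0, 4 h, dark. Bound probe taken from standard curves of free probe (water) and HSA-bound probe (2.5 × 10^-5 mol/L HSA).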
# [19] = molecular target: T1, Albumin; assay: Binding affinity against Human serum albumin(Site II).; summary of the method: as §2
# [20] = test system: Mus musculus; assay: The compound was tested in vivo for photosensitizing efficacy in DBA/2 Mice transplanted with SMT/F tumors and the activity is expressed as % response (6-10 days) 3 hours post injection at 1 mg/kg concentration; No response; format: functional, organism-based; design: dose 1 mg/kg; summary of the method: as §1
compound,measurement,setting,value
CCc1c(C)c2[nH]c1cc1[nH]c(cc3nc4c(c5nc(c2C=O)[C@@H](C)[C@@H]5CCC(=O)OC)CCC4=C3C)C(=O)C1(C)CC (stereo not given in full),Response,[1],inactive
same,Response,[2],60%
same,Response,[3],inactive
same,Response,[4],100%
same,Response,[5],100%
same,Response,[6],inactive
same,Response,[7],80%
same,Response,[8],60%
same,Response,[9],inactive
same,Response,[10],60%
same,Response,[11],0%
same,Response,[12],inactive
same,Response,[13],inactive
same,Response,[14],20%
same,Response,[15],inactive
same,Response,[16],100%
same,Response,[17],60%
same,Binding constant,[18],500000 l M-1
same,Binding constant,[19],500000 l M-1
same,Response,[20],inactive
